ChEMBL document CHEMBL1124369, “Pyrido[3,4-e]-1,2,4-triazines and related heterocycles as potential antifungal agents” (1989)
Values after ≈ are worked out from the molar mass of the structure shown.

What was measured:
Aspergillus niger [1] = experiment: Antifungal activity against Aspergillus niger; format: functional
Summary of the method: (§1)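 Agar dilution MIC. Twofold serial drug dilutions in yeast nitrogen base medium with 1% dextrose, 0.15% asparagine and 1.5% agar. Agar surfaces inoculated using a Steers multiple inocula replicator, then incubated at 35 °C for 24-48 h. MIC was recorded as the lowest concentration inhibiting visible growth. Amphotericin B, miconazole and nystatin served as controls.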

Kluyveromyces marxianus [2] = experiment: Antifungal activity against Candida pseudotropicalis; format: functional; summary of the method: as §1
Candida albicans [3] = experiment: Antifungal activity against Candida albicans; format: functional; summary of the method: as §1
Candida parapsilosis = experiment: Antifungal activity against Candida parapsilosis; format: functional; details: Lodderomyces parapsilosis; summary of the method: as §1
Candida tropicalis [4] = experiment: Antifungal activity against Candida tropicalis; format: functional; summary of the method: as §1
Trichophyton benhamiae [5] = experiment: Antifungal activity against Trichophyton mentagrophytes; format: functional, trychophyton mentagrophytes; summary of the method: as §1
Trichophyton rubrum [6] = experiment: Antifungal activity against Trichophyton rubrum; format: functional; summary of the method: as §1
Candida albicans [7] = experiment: Antifungal activity against Candida stellatoidea; format: functional; summary of the method: as §1
Diutina rugosa = experiment: Antifungal activity against Candida rugosa; format: functional; summary of the method: as §1
Aspergillus niger [8] = experiment: Antifungal activity against Aspergillus niger; Range is 64-128; format: functional; summary of the method: as §1
Mucor fragilis = experiment: Antifungal activity against Mucor fragilis; format: functional; summary of the method: as §1
Aspergillus niger [9] = experiment: Antifungal activity against Aspergillus niger; Range is 16-32; format: functional; summary of the method: as §1
Candida albicans [10] = experiment: Antifungal activity against Candida albicans; Range is 16-32; format: functional; summary of the method: as §1
Candida albicans [11] = experiment: Antifungal activity against Candida albicans; Range is 64-128; format: functional; summary of the method: as §1
Trichophyton rubrum [12] = experiment: Antifungal activity against Trichophyton rubrum; Range is 8-32; format: functional
Candida tropicalis [13] = experiment: Antifungal activity against Candida tropicalis; Range is 8-16; format: functional; summary of the method: as §1
Trichophyton rubrum [14] = experiment: Antifungal activity against Trichophyton rubrum; Range is 1-2; format: functional; summary of the method: as §1
Trichophyton benhamiae [15] = experiment: Antifungal activity against Trichophyton mentagrophytes; Range is 64-128; format: functional, trychophyton mentagrophytes; summary of the method: as §1
Trichophyton rubrum [16] = experiment: Antifungal activity against Trichophyton rubrum; Range is 64-128; format: functional
Kluyveromyces marxianus [17] = experiment: Antifungal activity against Candida pseudotropicalis; Range is 8-16; format: functional; summary of the method: as §1
Trichophyton rubrum [18] = experiment: Antifungal activity against Trichophyton rubrum; Range is 2-4; format: functional; summary of the method: as §1
Aspergillus niger [19] = experiment: Antifungal activity against Aspergillus niger; Range is 32-64; format: functional; summary of the method: as §1
Candida albicans [20] = experiment: Antifungal activity against Candida albicans; Range is 32-64; format: functional; summary of the method: as §1
Candida tropicalis [21] = experiment: Antifungal activity against Candida tropicalis; Range is 32-64; format: functional; summary of the method: as §1
Candida albicans [22] = experiment: Antifungal activity against Candida albicans; Range is 8-16; format: functional; summary of the method: as §1
Trichophyton benhamiae [23] = experiment: Antifungal activity against Trichophyton mentagrophytes; Range is 4-8; format: functional, trychophyton mentagrophytes; summary of the method: as §1
Trichophyton rubrum [24] = experiment: Antifungal activity against Trichophyton rubrum; Range is 32-64; format: functional; summary of the method: as §1

Structure (SMILES) | MIC (Aspergillus niger [1]) [µg/mL] | MIC (Kluyveromyces marxianus [2]) [µg/mL] | MIC (Candida albicans [3]) [µg/mL] | MIC (Candida parapsilosis) [µg/mL] | MIC (Candida tropicalis [4]) [µg/mL] | MIC (Trichophyton benhamiae [5]) [µg/mL] | MIC (Trichophyton rubrum [6]) [µg/mL] | MIC (Candida albicans [7]) [µg/mL] | MIC (Diutina rugosa) [µg/mL] | MIC (Mucor fragilis) [µg/mL] | MIC (Aspergillus niger [9]) [µg/mL] | further results
CC1(C)N=Nc2ccncc2N1 | 128 (≈ 789 µM) | 128 (≈ 789 µM) | 128 (≈ 789 µM) | 128 (≈ 789 µM) | 128 (≈ 789 µM) | 128 (≈ 789 µM) | 128 (≈ 789 µM) |  |  |  |  | 
Cc1nc(C)c2nc(-c3ccncc3)nnc2c1N |  | 128 (≈ 507 µM) | 128 (≈ 507 µM) |  | 128 (≈ 507 µM) | 32 (≈ 127 µM) | 16 (≈ 63.4 µM) | > 128 | > 128 | 64 (≈ 254 µM) |  | MIC (Aspergillus niger [8]): 64 µg/mL (≈ 254 µM)
CN(C)/C=C/c1nnc2ccncc2n1 |  | 128 (≈ 636 µM) | 64 (≈ 318 µM) |  | 128 (≈ 636 µM) |  |  | 16 (≈ 79.5 µM) | 16 (≈ 79.5 µM) | 64 (≈ 318 µM) |  | MIC (Aspergillus niger [8]): 64 µg/mL (≈ 318 µM)
Fc1ccc(-c2nnc3ccncc3n2)c(F)c1 |  | 32 (≈ 131 µM) |  | 16 (≈ 65.5 µM) | 16 (≈ 65.5 µM) | 8 (≈ 32.8 µM) | 2 (≈ 8.19 µM) |  |  |  | 16 (≈ 65.5 µM) | MIC (Candida albicans [10]): 16 µg/mL (≈ 65.5 µM)
Cc1nnc2c(cnc3ccccc32)n1 |  | 32 (≈ 163 µM) | 32 (≈ 163 µM) | 32 (≈ 163 µM) | 32 (≈ 163 µM) | 32 (≈ 163 µM) | 32 (≈ 163 µM) |  |  |  | 16 (≈ 81.5 µM) | 
FC(F)(F)c1ccc(-c2nnc3ccncc3n2)cc1 | 128 (≈ 463 µM) | 128 (≈ 463 µM) |  | 128 (≈ 463 µM) | 128 (≈ 463 µM) | 64 (≈ 232 µM) |  | > 128 | > 128 | > 128 |  | MIC (Candida albicans [11]): 64 µg/mL (≈ 232 µM); MIC (Trichophyton rubrum [12]): 8 µg/mL (≈ 29 µM)
c1ccc2cc(-c3nnc4ccncc4n3)ccc2c1 | 128 (≈ 496 µM) | 128 (≈ 496 µM) | 128 (≈ 496 µM) |  | 128 (≈ 496 µM) |  |  | > 128 | > 128 | 128 (≈ 496 µM) |  | 
c1ccc(-c2nnc3ccccc3n2)cc1 | 128 (≈ 618 µM) | 128 (≈ 618 µM) | 64 (≈ 309 µM) |  | 128 (≈ 618 µM) |  | 64 (≈ 309 µM) | 128 (≈ 618 µM) | 128 (≈ 618 µM) |  |  | 
Fc1cccc(-c2nnc3ccncc3n2)c1 |  | 8 (≈ 35.4 µM) | 16 (≈ 70.7 µM) | 16 (≈ 70.7 µM) |  | 4 (≈ 17.7 µM) |  | 32 (≈ 141 µM) | 16 (≈ 70.7 µM) | 16 (≈ 70.7 µM) | 16 (≈ 70.7 µM) | MIC (Candida tropicalis [13]): 8 µg/mL (≈ 35.4 µM); MIC (Trichophyton rubrum [14]): 1 µg/mL (≈ 4.42 µM)
c1cnc2nncnc2c1 |  | 32 (≈ 242 µM) | 64 (≈ 484 µM) | 32 (≈ 242 µM) | 64 (≈ 484 µM) | 32 (≈ 242 µM) | 32 (≈ 242 µM) |  |  |  | 16 (≈ 121 µM) | 
CN1CCN(/C=C/c2nnc3ccncc3n2)CC1 |  | 128 (≈ 499 µM) | 128 (≈ 499 µM) |  | 128 (≈ 499 µM) |  |  | 32 (≈ 125 µM) | 32 (≈ 125 µM) | 128 (≈ 499 µM) |  | MIC (Aspergillus niger [8]): 64 µg/mL (≈ 250 µM)
CC1(C)N=Nc2c(cnc3ccccc23)N1 | 128 (≈ 603 µM) | 128 (≈ 603 µM) | 128 (≈ 603 µM) | 128 (≈ 603 µM) | 128 (≈ 603 µM) |  |  |  |  |  |  | MIC (Trichophyton benhamiae [15]): 64 µg/mL (≈ 302 µM); MIC (Trichophyton rubrum [16]): 64 µg/mL (≈ 302 µM)
c1ccc(-c2nnc3ccncc3n2)cc1 |  |  | 16 (≈ 76.8 µM) | 16 (≈ 76.8 µM) |  | 8 (≈ 38.4 µM) |  | 16 (≈ 76.8 µM) | 32 (≈ 154 µM) | > 128 | 16 (≈ 76.8 µM) | MIC (Kluyveromyces marxianus [17]): 8 µg/mL (≈ 38.4 µM); MIC (Candida tropicalis [13]): 8 µg/mL (≈ 38.4 µM); MIC (Trichophyton rubrum [18]): 2 µg/mL (≈ 9.61 µM)
CCCc1nnc2ccncc2n1 |  | 16 (≈ 91.8 µM) |  | 64 (≈ 367 µM) |  | 32 (≈ 184 µM) |  | 64 (≈ 367 µM) | 64 (≈ 367 µM) | 64 (≈ 367 µM) |  | MIC (Aspergillus niger [19]): 32 µg/mL (≈ 184 µM); MIC (Candida albicans [20]): 32 µg/mL (≈ 184 µM); MIC (Candida tropicalis [21]): 32 µg/mL (≈ 184 µM); MIC (Trichophyton rubrum [12]): 8 µg/mL (≈ 45.9 µM)
Fc1ccc(-c2nnc3ccncc3n2)cc1 |  | 8 (≈ 35.4 µM) |  | 8 (≈ 35.4 µM) |  |  | 4 (≈ 17.7 µM) | 8 (≈ 35.4 µM) | 8 (≈ 35.4 µM) | 64 (≈ 283 µM) | 16 (≈ 70.7 µM) | MIC (Candida albicans [22]): 8 µg/mL (≈ 35.4 µM); MIC (Candida tropicalis [13]): 8 µg/mL (≈ 35.4 µM); MIC (Trichophyton benhamiae [23]): 4 µg/mL (≈ 17.7 µM)
c1ccc2c3c(cnc2c1)NC1(CCCCC1)N=N3 | 128 (≈ 507 µM) | 128 (≈ 507 µM) | 128 (≈ 507 µM) | 128 (≈ 507 µM) | 128 (≈ 507 µM) | 64 (≈ 254 µM) | 64 (≈ 254 µM) |  |  |  |  | 
Cc1nc(C)c2nc(-c3ccc(F)cc3)nnc2c1NC(=O)c1ccccc1 | 128 (≈ 343 µM) | 128 (≈ 343 µM) | 128 (≈ 343 µM) | 128 (≈ 343 µM) | 128 (≈ 343 µM) |  |  |  |  |  |  | MIC (Trichophyton benhamiae [15]): 64 µg/mL (≈ 171 µM); MIC (Trichophyton rubrum [24]): 32 µg/mL (≈ 85.7 µM)
c1ccc2nc(-c3nnc4ccncc4n3)cnc2c1 | 32 (≈ 123 µM) | 8 (≈ 30.7 µM) | 8 (≈ 30.7 µM) |  | 8 (≈ 30.7 µM) |  |  | 32 (≈ 123 µM) | 32 (≈ 123 µM) | 32 (≈ 123 µM) |  | 
Fc1ccccc1-c1nnc2ccncc2n1 | 16 (≈ 70.7 µM) | 32 (≈ 141 µM) | 32 (≈ 141 µM) | 32 (≈ 141 µM) | 32 (≈ 141 µM) | 8 (≈ 35.4 µM) |  | 32 (≈ 141 µM) | 16 (≈ 70.7 µM) | 64 (≈ 283 µM) |  | MIC (Trichophyton rubrum [18]): 2 µg/mL (≈ 8.84 µM)
